Test results as given in ChEMBL document CHEMBL1137561 (J Med Chem, 2007).

Assays:
[1] = Cytotoxicity against MT4 cells after 4 days by MTT method; type: cell-based; settings: human
Outline: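 Mock-infected (noninfected) MT-4 cells, run in parallel with the antiviral test. Viable cells read by the MTT tetrazolium colorimetric method. […] Means ± SD from at least two experiments. The top concentration was limited where compounds precipitated in the culture medium.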

[2] = Selectivity index, ratio of CC50 for MT4 cells to EC50 for HIV1 NL43 infected MT4 cells; type: functional
[3] = test system: Human immunodeficiency virus 1; experiment: Antiviral activity against HIV1 NL43 in MT4 cells assessed as inhibition of viral induced cytopathic effect after 5 days by MTT method; settings: Human immunodeficiency virus 1, NL43, MT4, 120 h
[4] = test system: Human immunodeficiency virus 1; experiment: Antiviral activity against HIV1 with reverse transcriptase Y181C mutation in MT4 cells assessed as inhibition of viral induced cytopathic effect by MTT method; type: functional, organism-based; settings: Human immunodeficiency virus 1, MT4
Outline: (§1)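 MT-4 cells infected with the HIV-1 NNRTI-resistant mutant strain. Viable cells scored at day 5 post-infection by the MTT tetrazolium colorimetric method. […] Values are means ± SD from at least two experiments.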

[5] = test system: Human immunodeficiency virus 1; experiment: Antiviral activity against HIV1 with reverse transcriptase Y188L mutation in MT4 cells assessed as inhibition of viral induced cytopathic effect by MTT method; type: functional, organism-based; settings: Human immunodeficiency virus 1, MT4
Outline: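 MT-4 cells infected with the HIV-1 NNRTI-resistant mutant strain. Viable cells scored at day 5 post-infection by the MTT tetrazolium colorimetric method. Values are means ± SD from at least two experiments.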

[6] = test system: Human immunodeficiency virus 1; experiment: Antiviral activity against HIV1 with reverse transcriptase K103N mutation in MT4 cells assessed as inhibition of viral induced cytopathic effect by MTT method; type: functional, organism-based; settings: Human immunodeficiency virus 1, MT4; outline: as §1
[7] = test system: Human immunodeficiency virus 1; experiment: Antiviral activity against HIV1 with reverse transcriptase IRLL98 mutation in MT4 cells assessed as inhibition of viral induced cytopathic effect by MTT method; type: functional, organism-based; settings: Human immunodeficiency virus 1, MT4
[8] = biological target: Human immunodeficiency virus type 1 reverse transcriptase (Human immunodeficiency virus 1, UniProt Q72547, V106A); experiment: Inhibition of HIV1 reverse transcriptase V106A mutant
[9] = Resistance index, Ratio of EC50 for drug-resistant HIV1 with RT Y181C mutation in MT4 cells to EC50 for HIV1 NL43 in MT4 cells
[10] = Resistance index, Ratio of EC50 for drug-resistant HIV1 with RT IRLL98 mutation in MT4 cells to EC50 for HIV1 NL43 in MT4 cells
[11] = Resistance index, Ratio of EC50 for drug-resistant HIV1 with RT K103N mutation in MT4 cells to EC50 for HIV1 NL43 in MT4 cells

SMILES | CC50 at 96 h [1] [nM] | Ratio CC50/EC50 [2] | EC50 [3] [nM] | EC50 [4] [nM] | EC50 [5] [nM] | EC50 [6] [nM] | EC50 [7] [nM] | Ki [8] [nM] | Ratio EC50 [9] | Ratio EC50 [10] | Ratio EC50 [11]
CCN(CC)c1nc(Cc2c(F)cccc2F)c(C)c(=O)[nH]1 | > 81000 | >2700 | 30 | – | – | – | – | – | – | – | –
O=C1Nc2ccc(Cl)cc2C(C#CC2CC2)(C(F)(F)F)O1 (single isomer, unassigned) [EFAVIRENZ] | > 300 | – | – | 6 | 230 | 90 | 80 | – | – | – | –
CCN(CC)c1nc(Cc2c(F)cccc2F)cc(=O)[nH]1 | > 85000 | >639 | 133 | – | – | – | – | – | – | – | –
Cc1c(Cc2c(F)cccc2N2CCCC2)nc(N2CCCC2)[nH]c1=O | > 70000 | >113 | 620 | – | – | – | – | 500 | – | – | –
CCN(C)c1nc(Cc2c(F)cccc2F)cc(=O)[nH]1 | > 89000 | >6846 | 13 | 500 | > 10000 | > 10000 | 2000 | – | 38 | 154 | –
CC1CCCCN1c1nc(Cc2c(F)cccc2F)cc(=O)[nH]1 (stereo not drawn) | > 78000 | >729 | 107 | 1140 | > 10000 | > 10000 | 3000 | – | 11 | 28 | –
O=c1cc(Cc2c(F)cccc2F)nc(N2CCCC2)[nH]1 | > 86000 | >925 | 93 | > 10000 | > 10000 | > 10000 | > 10000 | – | – | – | –
CC(c1cc(=O)[nH]c(N(C)C)n1)c1c(F)cccc1F (stereo not drawn) | 89000 | 89000 | 1 | 260 | > 10000 | 120 | 670 | 500 | 260 | 670 | 120
Cc1c(Cc2c(F)cccc2F)nc(N(C)c2ccccc2)[nH]c1=O | > 73000 | >849 | 86 | – | – | – | – | – | – | – | –
Cc1c(Cc2c(F)cccc2F)nc(N2CCC3(CC2)OCCO3)[nH]c1=O | > 66000 | >101 | 650 | – | – | – | – | – | – | – | –
Cc1c(Cc2c(F)cccc2F)nc(N2CCCC2)[nH]c1=O | > 82000 | >2562 | 32 | 5150 | > 10000 | > 10000 | > 10000 | – | 161 | – | –
Cc1c(C(C)c2c(Cl)cccc2Cl)nc(N(C)C)[nH]c1=O (stereo not drawn) | 35000 | 1167 | 30 | – | – | – | – | – | – | – | –
Cc1c(Cc2c(F)cccc2F)nc(N2CCCCCC2)[nH]c1=O | > 75000 | >1500 | 50 | 570 | > 10000 | > 10000 | 1700 | 500 | 11 | 34 | –
CC1CCN(c2nc(Cc3c(F)cccc3F)cc(=O)[nH]2)CC1 | > 78000 | >2229 | 35 | 1290 | > 10000 | > 10000 | 4600 | – | 37 | 131 | –
Cc1c(C(C)c2c(F)cccc2F)nc(N2CCCC2)[nH]c1=O (stereo not drawn) | > 78000 | >39000 | 2 | 71 | > 10000 | 155 | 200 | – | 35 | 100 | 77
Cc1c(C(C)c2ccccc2F)nc(N(C)C)[nH]c1=O (stereo not drawn) | 44000 | 7333 | 6 | – | – | – | – | – | – | – | –
O=c1cc(Cc2c(F)cccc2N2CCCC2)nc(N2CCCC2)[nH]1 | > 73000 | >103 | 710 | – | – | – | – | – | – | – | –
